Sampled rows, rich in hits. Any-hit rate of the full collection: about 4.5%.
TAAR1 antag = antagonists of human TAAR1. CHO RD-HGA16 TAAR1, Fluo-8 calcium fluorescence, antagonist. inhibition, % at 3 µM. hit rate 1.5% among 360,000. AID 624466;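 active = inhibition above a per-plate cutoff, the mean inhibition of test compounds on that plate plus 3 SD, cut at about 49% in these data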
Target sequence (Q96RJ0 whole entry, looked up): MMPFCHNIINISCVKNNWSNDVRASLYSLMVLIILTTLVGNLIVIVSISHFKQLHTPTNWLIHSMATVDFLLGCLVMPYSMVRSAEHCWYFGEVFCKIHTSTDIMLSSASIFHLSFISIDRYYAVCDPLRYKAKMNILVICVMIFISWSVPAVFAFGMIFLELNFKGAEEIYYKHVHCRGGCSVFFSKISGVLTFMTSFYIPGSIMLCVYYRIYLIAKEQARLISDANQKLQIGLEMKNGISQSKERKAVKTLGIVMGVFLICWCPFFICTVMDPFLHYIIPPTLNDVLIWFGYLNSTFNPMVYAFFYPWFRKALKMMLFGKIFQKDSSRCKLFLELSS
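Assay system: RD-HGA16 CHO cells with stable hTAAR1 and Gα16 / Reagent: EC80 β-phenethylamine stimulus / Doses: 3 µM, single point / Timing: dye loading 75 min at 37 °C, then 30 min room temperature / Measured by: Fluo-8 intracellular calcium dye fluorescence, real-time kinetic reads / Controls: vehicle wells and EC80 agonist wells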
OX1R antag-1 = antagonists of human orexin 1 receptor (OX1R); OX1R-expressing cells, FRET antagonist read-out; inhibition, % at 6.6 µM; hit rate 1.8% among 330,000; AID 485270; in the data active = inhibition mostly above about 38%, no sharp cut-off; inactive = mostly below about 40%
TAAR1 ag = human TAAR1 agonism | Q96RJ0 | CHO RD-HGA16 TAAR1, Fluo-8 calcium fluorescence; vehicle wells 0%, saturating PEA agonist 100% | activation, % at 3 µM | hit rate 0.99% among 360,000 | AID 624467;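 active = activation above the mean activation of all test compounds in the run plus 3 SD, cut at about 38% in these data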
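Test system: RD-HGA16 (CHO) cells co-expressing Gα16 and hTAAR1; dosing: one-point dosing at 3 µM (nominal); timing: 17-24 h seeding, 75 min 37 °C dye, 30 min RT; signal: kinetic Fluo-8 calcium fluorescence; read-out basis: % activation relative to PEA EC100 response; controls: DMSO and PEA EC100; replicates: n 1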
OX1R antag-2 = human HCRTR1 antagonism | hit rate 0.43% among 330,000 | O43613 | CHO/OX1R cells, Fluo-8 calcium fluorescence, orexin A | AID 434989 | inhibition, % at 5 µM;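 active = inhibition above its plate's threshold, mean inhibition of all tested compounds on the plate plus 3 SD, cut at about 37% in these data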
CHO parental Ca = counter-screen for OX1R antagonists: effect in parental CHO cells | parental CHO-K1, ATP-induced calcium, Fluo-8 fluorescence | inhibition, % at 5.6 µM | hit rate 0.63% among 330,000 | AID 463079;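 active = inhibition above that plate's mean sample inhibition plus 3 SD, cut at about 26% in these data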
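test system = CHO parental line | reagent = ATP stimulus | measured by = intracellular calcium via Fluo-8 no-wash fluorescent dye | control set = ATP and no-ATP DMSO wells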
GPR7 antagonist = blocks human GPR7 receptor signaling; GPR7-expressing cells, fluorescence antagonist assay; hit rate 1.1% among 290,000; AID 1861; inhibition, % at 4.4 µM; in the data active = inhibition above about 16%, passing the limit was not always enough;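 also: cells stimulated with the agonist NPW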
Target sequence (P48145 whole entry, looked up): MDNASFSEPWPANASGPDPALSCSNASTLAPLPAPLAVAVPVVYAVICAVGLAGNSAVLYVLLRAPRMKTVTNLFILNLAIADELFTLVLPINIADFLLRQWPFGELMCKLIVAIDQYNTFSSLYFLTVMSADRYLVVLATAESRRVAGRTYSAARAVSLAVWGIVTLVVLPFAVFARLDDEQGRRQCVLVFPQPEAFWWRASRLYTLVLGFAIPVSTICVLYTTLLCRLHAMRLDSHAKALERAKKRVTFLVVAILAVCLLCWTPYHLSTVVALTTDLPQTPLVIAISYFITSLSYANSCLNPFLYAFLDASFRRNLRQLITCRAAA
OX1R HTRF confirm = confirmation of human orexin 1 receptor antagonists, HTRF format | shares compounds with OX1R antag-1 | OX1R-expressing cells, HTRF antagonist assay | inhibition, % at 6.6 µM | hit rate 49% among 1,800; in the data active = inhibition above about 55%;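 also: CHO cells expressing OX1R stimulated with orexin A at about EC80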
CHO-K1 HTRF cnt = signal in parental CHO-K1 cells, OX1R antagonist counter-screen. HTRF counterscreen. shares compounds with OX1R antag-1. AID 493232. hit rate 48% among 1,800. inhibition, % at 6.6 µM; in the data active = inhibition above about 17%
Numbers stand for hits; – = inactive; · = no result shown.

SMILES	TAAR1 antag	OX1R antag-1	TAAR1 ag	OX1R antag-2	CHO parental Ca	GPR7 antagonist	OX1R HTRF confirm	CHO-K1 HTRF cnt
Cc1cc(F)ccc1-c1cc(C(=O)NCc2cccc(C(F)(F)F)c2)[nH]n1	–	·	–	·	·	·	·	·
CCCn1cnc2cc(NC(=O)c3ccco3)ccc21	–	94	–	–	–	–	–	–
COc1ccc(CNc2nc(-c3ccccc3)nc3ccccc23)cc1OC	–	85	–	–	–	–	68	–
CC1CCC(NC(=O)COC(=O)c2ccco2)CC1 (stereo not drawn)	–	–	–	–	–	·	·	·
S=C(NCCc1ccccc1)N1CCc2ccccc2C1	–	–	–	–	–	–	·	·
CCCSc1cc(NCCOC(C)=O)c([N+](=O)[O-])c2nonc12	–	82	–	–	–	–	–	61
O=[N+]([O-])c1ccc2c(c1)C(O)n1ncnc1S2 (stereo not drawn)	–	108	–	–	–	–	–	48
Cn1c(NCCc2ccncc2)nc2cc(-c3ccsc3)sc2c1=O	–	·	–	·	·	·	·	·
COc1ccc(OC)c(CN2C(=O)CN(S(C)(=O)=O)CC2(C)C(=O)Nc2c(C)cccc2C)c1 (stereo not drawn)	–	·	–	·	·	·	·	·
COC(=O)N/N=C/c1ccc([N+](=O)[O-])s1	–	106	–	–	–	–	–	85
Cc1ccc(C)c(S(=O)(=O)N2CCN(C(=O)CSC(=S)N3CCCC3)CC2)c1	–	–	–	–	–	·	·	·
O=C(N/N=C/c1ccc([N+](=O)[O-])s1)c1ccccc1	–	107	–	–	–	–	–	52
O=C(Cc1cccs1)Nc1cccc(-c2nc3ccccc3o2)c1	–	77	–	–	–	–	74	–
O=C(CSc1ncnc2nc[nH]c12)c1ccc2ccccc2c1	–	84	–	–	–	–	–	–
Cc1cccn2c(=O)c3cc(C(=O)NCCN4CCOCC4)c(=N)n(CCc4ccccc4)c3nc12	–	109	–	–	–	–	57	72
Cn1c(=O)c(=O)n(C)c2cc([N+](=O)[O-])c([N+](=O)[O-])cc21	–	115	–	–	–	–	–	63
Cc1cnnc2ccc3c(no[n+]3[O-])c12	–	126	–	–	–	–	–	54
CCOc1ccc(N(CC(=O)Nc2cc(OC)cc(OC)c2)S(=O)(=O)c2c(C)[nH]c(=O)[nH]c2=O)cc1	–	–	–	–	–	–	·	·
COc1ccc(N2CCc3c(C)nc4c(OC)cc(OC)cc4c32)cc1	–	–	–	–	–	–	·	·
COc1cc(/C=C(\CC(=O)O)c2nc3ccccc3s2)ccc1OCC(=O)Nc1ccccc1F	–	·	–	·	·	·	·	·
C/C(N)=C(/C#N)C(=O)CSc1nnnn1-c1ccccc1	–	–	–	–	–	–	·	·
C=CCNC1=C(Cl)C(=O)c2ccccc2C1=O	–	140	–	–	–	–	64	94
O=[n+]1cc(-c2cc3ccccc3o2)n([O-])c2c1CCCC2	–	89	–	–	–	·	–	44
CCN1CCN(c2ccc(S(=O)(=O)N3CCOCC3)cc2NC(=O)c2cc(Cl)nc3ccccc23)CC1	–	–	–	–	–	·	·	·
O=C(CCNS(=O)(=O)c1cccc2nsnc12)NCc1ccco1	–	122	–	–	–	–	–	39
SMILES	TAAR1 antag	OX1R antag-1	TAAR1 ag	OX1R antag-2	CHO parental Ca	GPR7 antagonist	OX1R HTRF confirm	CHO-K1 HTRF cnt
Cn1c(SCC(=O)N/N=C/c2ccc([N+](=O)[O-])s2)nnc1-c1ccccc1	–	87	–	–	–	–	–	52
Cc1ccc2[nH]c3c(NCCN4CCOCC4)ncnc3c2c1	–	·	–	·	·	–	·	·
CC1(C)c2ccccc2-n2c1cc1oc(=O)cc(O)c1c2=O	–	–	–	–	–	–	·	·
N#CC1=C(N)Oc2cc(N)ccc2C1c1ccc(F)cc1 (stereo not drawn)	–	–	–	–	–	–	·	·
O=C(CNC(=O)c1ccccc1)c1ccccc1	–	85	–	–	–	·	–	–
O=[N+]([O-])c1cc(Cl)ccc1N1CCCC1	–	–	–	–	–	–	·	·
CC(=O)c1c(C)n([O-])c2cc(F)c(F)cc2[n+]1=O	–	81	–	–	–	–	67	54
O=C1C2C(C(=O)N1/N=C/c1ccc([N+](=O)[O-])o1)C1C=CC2C12CC2 (stereo not drawn)	–	80	–	–	–	–	–	59
CCOC(=O)N1CCN(S(=O)(=O)c2cccc3nsnc23)CC1	–	82	–	–	–	–	–	39
COc1ccc(S(N)(=O)=O)cc1C(=O)OCC(=O)N1c2ccccc2NC(=O)C1(C)C	–	–	–	–	–	·	·	·
COc1ccccc1CCn1cnc(-c2cccc(F)c2)c1C(C)C	–	·	–	·	·	·	·	·
Cc1cccc(C)c1NC(=S)NC(=O)c1cccc(Cl)c1	–	·	–	·	·	·	·	·
CCN1CCN(c2ccc([N+](=O)[O-])cc2S(=O)(=O)N2CCOCC2)CC1	–	145	–	–	–	–	–	44
CCCCNC(=O)C1(C)CCCCN1C(=O)c1ccc2sccc2c1 (stereo not drawn)	–	·	–	·	·	·	·	·
CCOC(=O)c1ccc(NC(=O)c2cc3ccccc3o2)cc1	–	77	–	–	–	–	72	–
O=C(Cc1ccccc1)NCCc1cccc(Cl)c1	–	–	–	–	–	–	·	·
O=C(COC(=O)CN1C(=O)C(=O)c2ccccc21)OCN1C(=O)c2ccccc2C1=O	–	84	–	–	–	–	–	–
O=C(O)CCCN1C(=O)c2ccc(C(=O)c3cccc([N+](=O)[O-])c3)cc2C1=O	–	86	–	–	–	–	–	52
O=C1c2ccccc2S(=O)(=O)c2cc(C(=O)N3CCN(c4ncccn4)CC3)ccc21	–	–	–	–	–	·	·	·
CCOC(=O)C1CSCCS(=O)(=O)N1Cc1ccc(F)cc1 (stereo not drawn)	–	·	–	·	·	·	·	·
Cn1ncc2c(Nc3ccc4ccccc4c3)ncnc21	–	78	–	–	–	–	78	–
CCCCCCCCC(=O)N1C(C)CCC1C (stereo not drawn)	–	·	–	·	·	·	·	·
COc1ccc(-c2oc3ccccc3c2C#Cc2cncn2C)cc1	–	–	–	–	–	·	·	·
CCn1c2ccccc2c2cc(NC(=O)COC(=O)c3cc(OC)c(OC)cc3OC)ccc21	–	80	–	–	–	–	89	–

From PubChem BioAssay
